Converted amounts (≈) assume the structure as drawn. The source made the active and inactive calls. The rule behind the calls is not given here.
Legend:
[1] = Solubility of the compound in water; type: physicochemical
In short: (§1)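 Solubility of the compound measured at 25±0.2°C, separately in water and in DMSO; reported in µg/mL.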

HCT-116 [2] = assay: Induction of apoptosis in human HCT116 cells assessed as apoptotic cell population at 1 uM measured after 48 hrs by Annexin V-FITC/propidium iodide staining-based flow cytometry (reference value: 5.9%); type: functional
Homo sapiens = species on record: Homo sapiens; assay: Inhibition of AURKA/PLK1 in human HCT116 cells assessed as increase in histone H3 Ser10 phosphorylation measured after 24 to 48 hrs by Western blot analysis; type: cell-based
HCT-116 [3] = assay: Cell cycle arrest in human HCT116 cells assessed as increase in accumulation at G2/M phase measured after 24 to 48 hrs by propidium iodide staining-based flow cytometry; type: functional
[4] = AUC (0 to infinity) in Sprague-Dawley rat at 50 mg/kg, po administered via gastric gavage by LC-MS/MS analysis; type: ADME, organism-based; parameters: dose 50 mg/kg, time infinity, route oral; settings: in vivo
A549 = assay: Antiproliferative activity against human A549 cells measured after 48 hrs by MTT assay; type: functional, cell-based; settings: A549, 48 h
In short: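 Cells were exposed to a range of compound concentrations for 48 h. MTT reagent was then added and absorbance read at 490 nm. Viability was normalized to vehicle control set as 100%, from n = 3 independent experiments, and IC50 was taken from the dose–response curves.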

[5] = AUC (0 to infinity) in Sprague-Dawley rat at 10 mg/kg, iv administered […] by LC-MS/MS analysis; type: ADME, organism-based; parameters: dose 10 mg/kg, route intravenous, time infinity; settings: in vivo
[6] = target: T1, Phosphatidylinositol 4,5-bisphosphate 3-kinase catalytic subunit delta isoform (Homo sapiens, UniProt O00329); assay: Binding affinity to wild-type human partial length PIK3CD (R108 to Q1044 residues) expressed in mammalian expression system measured after 1 hr by kinomescan method; settings: pooled result: one value given for 15 cell lines, strains, targets or settings
T1 sequence (O00329 whole entry): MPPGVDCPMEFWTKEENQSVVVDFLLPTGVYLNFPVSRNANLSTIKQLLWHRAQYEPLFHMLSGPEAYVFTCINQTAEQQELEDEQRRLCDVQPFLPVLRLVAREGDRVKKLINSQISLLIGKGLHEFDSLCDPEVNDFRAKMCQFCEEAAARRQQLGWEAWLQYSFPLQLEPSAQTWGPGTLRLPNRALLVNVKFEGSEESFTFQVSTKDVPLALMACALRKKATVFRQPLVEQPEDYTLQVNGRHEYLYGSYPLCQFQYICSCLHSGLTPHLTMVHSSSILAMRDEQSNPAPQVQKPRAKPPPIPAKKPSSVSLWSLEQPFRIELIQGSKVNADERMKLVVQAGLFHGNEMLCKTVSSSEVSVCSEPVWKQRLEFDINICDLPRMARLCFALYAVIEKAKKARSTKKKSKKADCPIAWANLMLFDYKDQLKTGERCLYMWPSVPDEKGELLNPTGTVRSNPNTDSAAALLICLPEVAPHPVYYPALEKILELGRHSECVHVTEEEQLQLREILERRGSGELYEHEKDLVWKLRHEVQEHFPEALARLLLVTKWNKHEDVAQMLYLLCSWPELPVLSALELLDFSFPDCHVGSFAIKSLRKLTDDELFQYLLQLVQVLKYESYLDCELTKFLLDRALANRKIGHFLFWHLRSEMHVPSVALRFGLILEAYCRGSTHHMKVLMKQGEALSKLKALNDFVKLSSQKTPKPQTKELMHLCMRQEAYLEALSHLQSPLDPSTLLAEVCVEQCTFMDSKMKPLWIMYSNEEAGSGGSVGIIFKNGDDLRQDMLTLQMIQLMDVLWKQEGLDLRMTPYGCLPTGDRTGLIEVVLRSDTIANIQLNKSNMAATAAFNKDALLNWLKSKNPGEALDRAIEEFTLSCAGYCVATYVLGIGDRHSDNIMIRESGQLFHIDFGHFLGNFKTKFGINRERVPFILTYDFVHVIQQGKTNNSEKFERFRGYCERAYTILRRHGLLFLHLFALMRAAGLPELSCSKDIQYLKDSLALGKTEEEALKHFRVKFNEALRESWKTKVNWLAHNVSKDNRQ

Aurora kinase A = target: T2, Aurora kinase A (Homo sapiens, UniProt O14965); assay: Binding affinity to wild-type human partial length AURKA (E122 to K401 residues) expressed in mammalian expression system measured after 1 hr by Kinomescan method
T2 sequence (O14965 whole entry): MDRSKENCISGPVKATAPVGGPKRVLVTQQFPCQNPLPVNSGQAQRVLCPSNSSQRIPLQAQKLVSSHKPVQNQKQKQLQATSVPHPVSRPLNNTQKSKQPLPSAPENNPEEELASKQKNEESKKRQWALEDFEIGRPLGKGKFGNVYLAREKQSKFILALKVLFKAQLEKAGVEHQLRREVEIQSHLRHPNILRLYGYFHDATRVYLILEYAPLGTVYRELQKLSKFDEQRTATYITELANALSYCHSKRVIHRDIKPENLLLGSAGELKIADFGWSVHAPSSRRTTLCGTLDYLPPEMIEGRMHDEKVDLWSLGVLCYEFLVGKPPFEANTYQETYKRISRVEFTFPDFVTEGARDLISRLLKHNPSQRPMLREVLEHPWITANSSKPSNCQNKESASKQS
In short: (§2)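 KINOMEscan competition binding assay. A 321-kinase panel was first screened at 10 μM compound, and binding affinities were then determined for Aurora and PLK family members.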

HCT-116 [7] = assay: Induction of apoptosis in human HCT116 cells assessed as apoptotic cell population at 5 uM measured after 48 hrs by Annexin V-FITC/propidium iodide staining-based flow cytometry (reference value: 5.9%); type: functional
[8] = Toxicity in BALB/c mouse xenografted with human HCT116 cells assessed as change in body weight at 10 mg/kg, iv administered every 3 days for 24 days measured post-last dose; type: organism-based; settings: in vivo
[9] = Solubility of the compound in DMSO; type: physicochemical; in short: as §1
HCT-116 [10] = assay: Antitumor activity against human HCT116 cells xenografted in BALB/c mouse assessed as mean survival days at 5 mg/kg, iv administered every 3 days for 60 days (reference value: 25 day); type: functional
HCT-116 [11] = assay: Antitumor activity against human HCT116 cells xenografted in BALB/c mouse assessed as mean survival days at 1 mg/kg, iv administered every 3 days for 60 days (reference value: 25 day); type: functional
[12] = target: Serine/threonine-protein kinase PLK1 (Homo sapiens, UniProt P53350); assay: Binding affinity to wild-type human partial length PLK1 (A33 to F325 residues) expressed in mammalian expression system measured after 1 hr by kinomescan method; in short: as §2
HCT-116 [13] = assay: Antitumor activity against human HCT116 cells xenografted in BALB/c mouse assessed as mean survival days at 10 mg/kg, iv administered every 3 days for 60 days (reference value: 25 day); type: functional
HCT-116 [14] = assay: Antitumor activity against human HCT116 cells xenografted in BALB/c mouse assessed as survival rate at 10 mg/kg, iv administered every 3 days for 60 days relative to control; type: functional; settings: HCT-116, iv
[15] = Half life in Sprague-Dawley rat at 10 mg/kg, iv administered […] by LC-MS/MS analysis; type: ADME, organism-based; settings: in vivo

Sequence of Serine/threonine-protein kinase PLK1 (P53350 whole entry, the tested form may be a part): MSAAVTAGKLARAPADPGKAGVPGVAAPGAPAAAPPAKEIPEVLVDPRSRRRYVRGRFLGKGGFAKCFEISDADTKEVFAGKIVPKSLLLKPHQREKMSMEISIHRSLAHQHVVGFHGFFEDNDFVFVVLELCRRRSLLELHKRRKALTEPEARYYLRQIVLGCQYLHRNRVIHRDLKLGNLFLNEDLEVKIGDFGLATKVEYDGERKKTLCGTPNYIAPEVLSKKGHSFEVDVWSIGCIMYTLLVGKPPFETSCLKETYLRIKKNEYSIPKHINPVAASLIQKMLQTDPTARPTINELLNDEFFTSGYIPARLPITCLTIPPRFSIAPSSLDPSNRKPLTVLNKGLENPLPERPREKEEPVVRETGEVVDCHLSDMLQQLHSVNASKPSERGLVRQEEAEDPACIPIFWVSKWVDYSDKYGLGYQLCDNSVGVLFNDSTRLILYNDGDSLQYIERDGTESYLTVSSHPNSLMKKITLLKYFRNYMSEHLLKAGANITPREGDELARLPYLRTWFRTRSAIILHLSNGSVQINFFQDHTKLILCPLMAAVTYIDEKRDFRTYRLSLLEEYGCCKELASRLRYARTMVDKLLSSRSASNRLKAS

## O=C(Nc1ccc2cc(C(=O)Nc3nccs3)ccc2c1)c1ccc(Cl)c(Cl)c1
[1]
  solubility: 9.6 µg/mL (≈ 21.7 µM)
HCT-116 [2]
  Activity: 41.1%
Homo sapiens
  inhibition: Active
HCT-116 [3]
  Activity: Dose-dependent effect
[4]
  AUC: 819.495 µg·h/mL
A549
  IC50: 11.6 µM
[5]
  AUC: 1260.761 µg·h/mL
[6]
  Kd: 7.11 µM
Aurora kinase A
  Kd: 0.023 µM
HCT-116 [7]
  Activity: 61.7%
[8]
  Activity: Toxic
[9]
  solubility: 286 µg/mL (≈ 647 µM)
HCT-116 [10]
  MSD: 45 days
HCT-116 [11]
  MSD: 37.5 days
[12]
  Kd: 0.055 µM
HCT-116 [13]
  MSD: >20 days
HCT-116 [14]
  survival at 10 mg/kg: 80%
[15]
  half-life: 16.2 h

— ChEMBL document CHEMBL4373706, “Discovery of Inhibitors of Aurora/PLK Targets as Anticancer Agents” (J Med Chem, 2019)
